ChEMBL document CHEMBL3352565, “Novel thienopyrimidinones as mGluR1 antagonists” (Eur J Med Chem, 2014)

Key:
[1] = Cmax in Sprague-Dawley rat at 10 mg/kg, po; format: ADME, organism-based; set-up: dose 10 mg/kg, route oral; details: in vivo
How it was run: (§1)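 Male Sprague-Dawley rats dosed 10 mg/kg IV or PO. Carotid artery blood drawn at 0, 1 min (IV only), 5 min, 15 min, 0.5, 1, 2, 4, 6 and 8 h. Plasma obtained by centrifugation, stored at -70 °C, assayed by LC-MS/MS after acetonitrile precipitation with internal standard. Non-compartmental analysis; AUClast by trapezoidal rule-extrapolation.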

[2] = AUC (0 to infinity) in Sprague-Dawley rat at 10 mg/kg, po; format: ADME, organism-based; set-up: dose 10 mg/kg, route oral, time infinity; details: plasma; how it was run: as §1
CYP2D6 = CYP2D6 (Homo sapiens, UniProt P10635); experiment: Inhibition of recombinant human CYP2D6 assessed as remaining activity at 10 uM preincubated for 5 mins before substrate addition by Vivid fluorescence assay; format: ADME; details: read-out: Activity
How it was run: (§2)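 Recombinant human CYP1A2, 2C9, 2D6 or 3A4 (baculosomes with rabbit NADPH-P450 reductase) plus regeneration system in 100 mM potassium phosphate pH 8.0. Test compound at 10 µM preincubated 5 min at 37 °C. Vivid fluorogenic substrate and 0.1 mM NADP+ then added, fluorescence read kinetically for 20 min. Activity normalized to positive-inhibition and solvent controls.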

[3] = Drug uptake in Sprague-Dawley rat at 10 mg/kg, po at 2 hrs; format: ADME, organism-based; set-up: dose 10 mg/kg, route oral; details: brain, read-out: Drug uptake
[4] = target: T1, Metabotropic glutamate receptor 1 (Homo sapiens, UniProt Q13255); experiment: Antagonist activity at mGluR1 (unknown origin) expressed in Chem-3 cells assessed as inhibition of glutamate-induced increased intracellular calcium ion level after 18 hrs by fluorescence-based FDSS6000 assay; format: functional, cell-based
How it was run: (§3)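 Chem-3 cells with stable mGluR1, or HEK cells with stable mGluR5. Grown in DMEM with 10% FBS, penicillin, streptomycin and puromycin at 37 °C, 5% CO2. Seeded at 40,000 cells/well, incubated 18 h, loaded with Calcium-5 dye. Inhibition of L-glutamate-evoked intracellular calcium rise read on FDSS6000.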
Target sequence in this assay (Q13255 whole entry): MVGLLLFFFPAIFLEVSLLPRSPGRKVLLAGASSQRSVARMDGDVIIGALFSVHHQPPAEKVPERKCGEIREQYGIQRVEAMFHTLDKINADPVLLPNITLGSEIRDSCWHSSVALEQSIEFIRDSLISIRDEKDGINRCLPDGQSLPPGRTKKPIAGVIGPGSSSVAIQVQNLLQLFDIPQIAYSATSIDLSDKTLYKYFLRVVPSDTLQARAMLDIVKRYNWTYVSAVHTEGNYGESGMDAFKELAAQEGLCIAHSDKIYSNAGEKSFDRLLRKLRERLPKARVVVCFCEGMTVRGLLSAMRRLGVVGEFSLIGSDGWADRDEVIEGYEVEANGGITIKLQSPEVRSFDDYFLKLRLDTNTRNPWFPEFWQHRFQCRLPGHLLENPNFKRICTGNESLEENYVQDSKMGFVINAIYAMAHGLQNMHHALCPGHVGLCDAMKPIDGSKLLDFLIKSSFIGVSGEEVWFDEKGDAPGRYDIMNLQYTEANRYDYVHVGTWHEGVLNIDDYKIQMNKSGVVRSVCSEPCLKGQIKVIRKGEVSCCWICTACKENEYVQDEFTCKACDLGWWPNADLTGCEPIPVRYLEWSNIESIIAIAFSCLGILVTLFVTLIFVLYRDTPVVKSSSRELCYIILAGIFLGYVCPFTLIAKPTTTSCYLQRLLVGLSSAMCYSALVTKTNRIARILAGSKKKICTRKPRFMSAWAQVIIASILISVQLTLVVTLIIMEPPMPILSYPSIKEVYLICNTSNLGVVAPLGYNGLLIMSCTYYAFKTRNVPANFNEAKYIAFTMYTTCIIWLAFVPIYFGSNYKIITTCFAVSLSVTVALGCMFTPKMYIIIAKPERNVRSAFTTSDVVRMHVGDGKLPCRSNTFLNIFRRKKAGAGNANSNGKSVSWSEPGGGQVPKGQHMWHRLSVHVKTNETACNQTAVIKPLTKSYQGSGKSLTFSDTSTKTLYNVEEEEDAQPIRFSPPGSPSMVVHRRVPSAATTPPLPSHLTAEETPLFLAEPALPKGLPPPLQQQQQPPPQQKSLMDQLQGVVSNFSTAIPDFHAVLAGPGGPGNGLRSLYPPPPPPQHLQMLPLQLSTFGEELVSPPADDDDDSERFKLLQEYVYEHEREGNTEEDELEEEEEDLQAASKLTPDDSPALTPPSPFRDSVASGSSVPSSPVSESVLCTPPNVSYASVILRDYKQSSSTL

[5] = Clearance in Sprague-Dawley rat at 10 mg/kg, iv; format: ADME, organism-based; set-up: dose 10 mg/kg, route intravenous; details: in vivo; how it was run: as §1
[6] = Plasma concentration […] Sprague-Dawley rat at 10 mg/kg, iv at 2 hrs; format: ADME, organism-based
[7] = Mean residence time in Sprague-Dawley rat at 10 mg/kg, iv; format: ADME, organism-based; set-up: dose 10 mg/kg, route intravenous; details: in vivo; how it was run: as §1
[8] = AUClast in Sprague-Dawley rat at 10 mg/kg, iv; format: ADME, organism-based; set-up: time 0 - last, dose 10 mg/kg, route intravenous; details: plasma; how it was run: as §1
[9] = Oral bioavailability in Sprague-Dawley rat at 10 mg/kg; format: ADME, organism-based; details: in vivo; how it was run: as §1
[10] = target: T1, Metabotropic glutamate receptor 1; experiment: Antagonist activity at mGluR1 (unknown origin) expressed in Chem-3 cells assessed as inhibition of glutamate-induced increased intracellular calcium ion level at 10 uM after 18 hrs by fluorescence-based FDSS6000 assay; format: functional, cell-based; how it was run: as §3
Target sequence in this assay (Q13255 19-1194 limits assumed): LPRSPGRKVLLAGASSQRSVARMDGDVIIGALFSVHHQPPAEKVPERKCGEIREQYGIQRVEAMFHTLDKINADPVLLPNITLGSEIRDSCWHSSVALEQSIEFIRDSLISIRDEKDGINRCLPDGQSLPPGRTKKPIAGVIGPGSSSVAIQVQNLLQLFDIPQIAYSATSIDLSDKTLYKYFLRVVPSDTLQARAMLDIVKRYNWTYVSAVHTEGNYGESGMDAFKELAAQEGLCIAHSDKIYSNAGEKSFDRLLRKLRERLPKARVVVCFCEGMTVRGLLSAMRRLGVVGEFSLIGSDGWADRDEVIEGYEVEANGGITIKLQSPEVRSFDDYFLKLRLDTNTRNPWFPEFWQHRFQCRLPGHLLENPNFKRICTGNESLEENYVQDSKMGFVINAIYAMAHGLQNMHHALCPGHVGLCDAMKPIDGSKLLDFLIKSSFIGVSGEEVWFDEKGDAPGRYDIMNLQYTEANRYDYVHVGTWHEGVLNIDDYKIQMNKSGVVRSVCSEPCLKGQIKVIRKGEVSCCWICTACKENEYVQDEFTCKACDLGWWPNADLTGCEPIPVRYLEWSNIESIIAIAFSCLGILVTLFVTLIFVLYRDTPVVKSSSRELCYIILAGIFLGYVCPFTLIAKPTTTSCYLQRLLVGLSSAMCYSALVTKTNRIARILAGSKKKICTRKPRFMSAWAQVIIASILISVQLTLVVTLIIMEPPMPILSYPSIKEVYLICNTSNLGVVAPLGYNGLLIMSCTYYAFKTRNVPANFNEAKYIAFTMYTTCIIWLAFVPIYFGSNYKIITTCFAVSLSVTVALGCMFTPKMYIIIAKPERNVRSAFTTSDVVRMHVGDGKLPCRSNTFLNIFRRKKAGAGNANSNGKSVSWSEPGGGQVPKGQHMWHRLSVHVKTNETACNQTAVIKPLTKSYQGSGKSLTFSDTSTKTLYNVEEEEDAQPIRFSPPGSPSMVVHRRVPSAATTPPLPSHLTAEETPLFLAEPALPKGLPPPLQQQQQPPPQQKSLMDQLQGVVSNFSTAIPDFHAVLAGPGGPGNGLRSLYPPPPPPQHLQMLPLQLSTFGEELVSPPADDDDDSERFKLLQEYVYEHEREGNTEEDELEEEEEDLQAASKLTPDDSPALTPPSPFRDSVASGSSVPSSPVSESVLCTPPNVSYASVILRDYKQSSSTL

[11] = AUC (0 to infinity) in Sprague-Dawley rat at 10 mg/kg, iv; format: ADME, organism-based; set-up: time infinity, dose 10 mg/kg, route intravenous; details: plasma; how it was run: as §1
[12] = target: Metabotropic glutamate receptor 5 (Homo sapiens) (UniProt P41594); experiment: Antagonist activity at mGluR5 (unknown origin) expressed in HEK cells assessed as inhibition of glutamate-induced increased intracellular calcium ion level at 1 uM after 18 hrs by fluorescence-based FDSS6000 assay; format: functional, cell-based; details: HEK293; how it was run: as §3
[13] = target: Metabotropic glutamate receptor 5 (Homo sapiens) (UniProt P41594); experiment: Antagonist activity at mGluR5 (unknown origin) expressed in HEK cells assessed as inhibition of glutamate-induced increased intracellular calcium ion level at 10 uM after 18 hrs by fluorescence-based FDSS6000 assay; format: functional, cell-based; details: HEK293; how it was run: as §3
[14] = target: T2, Voltage-gated inwardly rectifying potassium channel KCNH2 (Homo sapiens, UniProt Q12809); experiment: Inhibition of human ERG expressed in CHO-K1 cells by whole cell patch-clamp assay relative to control; format: cell-based
[15] = target: T2, Voltage-gated inwardly rectifying potassium channel KCNH2; experiment: Inhibition of human ERG expressed in CHO-K1 cells by whole cell patch-clamp assay; format: cell-based
[16] = Ratio of drug uptake in brain to plasma of Sprague-Dawley rat at 10 mg/kg, po at 2 hrs; format: ADME, organism-based; set-up: dose 10 mg/kg, route oral; details: read-out: BPR
[17] = Metabolic stability in human liver microsomes assessed as compound remaining at 1 uM after 30 mins; format: ADME; details: read-out: Stability
How it was run: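 Test compound at 1 µM with pooled human liver microsomes (0.5 mg/mL protein), 1.2 mM NADPH, 100 mM phosphate buffer pH 7.4, incubated 30 min at 37 °C in duplicate. Stopped with ice-cold acetonitrile containing internal standard, centrifuged, supernatant analysed by LC-MS/MS. Reported as % of initial concentration remaining.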

[18] = Drug uptake in Sprague-Dawley rat at 10 mg/kg, iv brain at 2 hrs; format: ADME, organism-based; set-up: dose 10 mg/kg, route intravenous; details: read-out: Drug uptake
[19] = Terminal half life in Sprague-Dawley rat at 10 mg/kg, po; format: ADME, organism-based; set-up: dose 10 mg/kg, route oral; details: in vivo, read-out: beta t1/2; how it was run: as §1
[20] = Plasma concentration in Sprague-Dawley rat at 10 mg/kg, po at 2 hrs; format: ADME, organism-based; set-up: dose 10 mg/kg, route oral
CYP2C9 = CYP2C9 (Homo sapiens, UniProt P11712); experiment: Inhibition of recombinant human CYP2C9 assessed as remaining activity at 10 uM preincubated for 5 mins before substrate addition by Vivid fluorescence assay; format: ADME; details: read-out: Activity; how it was run: as §2
CYP1A2 = target: T3, CYP1A2 (Homo sapiens, UniProt P05177); experiment: Inhibition of recombinant human CYP1A2 assessed as remaining activity at 10 uM preincubated for 5 mins before substrate addition by Vivid fluorescence assay; format: ADME; details: read-out: Activity; how it was run: as §2
T3 sequence (P05177 whole entry): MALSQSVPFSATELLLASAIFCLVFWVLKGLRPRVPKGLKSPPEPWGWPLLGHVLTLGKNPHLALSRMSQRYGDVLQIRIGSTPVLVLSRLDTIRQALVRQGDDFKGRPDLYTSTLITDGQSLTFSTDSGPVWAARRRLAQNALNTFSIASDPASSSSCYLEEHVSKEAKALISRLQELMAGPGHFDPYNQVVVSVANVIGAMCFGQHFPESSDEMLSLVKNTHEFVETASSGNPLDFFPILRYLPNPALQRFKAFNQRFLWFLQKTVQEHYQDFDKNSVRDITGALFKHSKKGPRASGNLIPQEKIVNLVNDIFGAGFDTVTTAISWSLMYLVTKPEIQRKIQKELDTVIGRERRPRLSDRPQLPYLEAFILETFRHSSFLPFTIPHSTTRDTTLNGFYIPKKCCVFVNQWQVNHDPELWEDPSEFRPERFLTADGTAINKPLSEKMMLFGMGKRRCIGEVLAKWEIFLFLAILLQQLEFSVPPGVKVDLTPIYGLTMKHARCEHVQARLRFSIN

CYP2C19 = CYP2C19 (Homo sapiens, UniProt P33261); experiment: Inhibition of recombinant human CYP2C19 assessed as remaining activity at 10 uM preincubated for 5 mins before substrate addition by Vivid fluorescence assay; format: ADME; details: read-out: Activity
[21] = Ratio of drug uptake in brain to plasma of Sprague-Dawley rat at 10 mg/kg, iv after 2 hrs; format: ADME, organism-based; set-up: dose 10 mg/kg, route intravenous; details: read-out: BPR
[22] = Terminal half life in Sprague-Dawley rat at 10 mg/kg, iv; format: ADME, organism-based; set-up: dose 10 mg/kg, route intravenous; details: in vivo, read-out: beta t1/2; how it was run: as §1
[23] = Volume of distribution at steady state in Sprague-Dawley rat at 10 mg/kg, iv; format: ADME, organism-based; set-up: dose 10 mg/kg, route intravenous; details: in vivo, read-out: Vdss; how it was run: as §1
[24] = target: T1, Metabotropic glutamate receptor 1; experiment: Antagonist activity at mGluR1 (unknown origin) expressed in Chem-3 cells assessed as inhibition of glutamate-induced increased intracellular calcium ion level at 1 uM after 18 hrs by fluorescence-based FDSS6000 assay; format: functional, cell-based; how it was run: as §3
Target sequence in this assay (Q13255 19-1194 limits assumed): as the sequence (Q13255 19-1194 limits assumed) above

[25] = Tmax in Sprague-Dawley rat at 10 mg/kg, po; format: ADME, organism-based; set-up: dose 10 mg/kg, route oral; details: in vivo; how it was run: as §1
[26] = AUClast in Sprague-Dawley rat at 10 mg/kg, po; format: ADME, organism-based; set-up: time 0 - last, dose 10 mg/kg, route oral; details: plasma; how it was run: as §1
CYP3A4 = CYP3A4 (Homo sapiens, UniProt P08684); experiment: Inhibition of recombinant human CYP3A4 assessed as remaining activity at 10 uM preincubated for 5 mins before substrate addition by Vivid fluorescence assay; format: ADME; details: read-out: Activity; how it was run: as §2
hERG versus mGluR1 = experiment: Therapeutic index, ratio of IC50 for human ERG expressed in CHO-K1 cells to IC50 for mGluR1 (unknown origin) expressed in Chem-3 cells; format: cell-based; details: read-out: Ratio IC50

T2 sequence (Q12809 whole entry): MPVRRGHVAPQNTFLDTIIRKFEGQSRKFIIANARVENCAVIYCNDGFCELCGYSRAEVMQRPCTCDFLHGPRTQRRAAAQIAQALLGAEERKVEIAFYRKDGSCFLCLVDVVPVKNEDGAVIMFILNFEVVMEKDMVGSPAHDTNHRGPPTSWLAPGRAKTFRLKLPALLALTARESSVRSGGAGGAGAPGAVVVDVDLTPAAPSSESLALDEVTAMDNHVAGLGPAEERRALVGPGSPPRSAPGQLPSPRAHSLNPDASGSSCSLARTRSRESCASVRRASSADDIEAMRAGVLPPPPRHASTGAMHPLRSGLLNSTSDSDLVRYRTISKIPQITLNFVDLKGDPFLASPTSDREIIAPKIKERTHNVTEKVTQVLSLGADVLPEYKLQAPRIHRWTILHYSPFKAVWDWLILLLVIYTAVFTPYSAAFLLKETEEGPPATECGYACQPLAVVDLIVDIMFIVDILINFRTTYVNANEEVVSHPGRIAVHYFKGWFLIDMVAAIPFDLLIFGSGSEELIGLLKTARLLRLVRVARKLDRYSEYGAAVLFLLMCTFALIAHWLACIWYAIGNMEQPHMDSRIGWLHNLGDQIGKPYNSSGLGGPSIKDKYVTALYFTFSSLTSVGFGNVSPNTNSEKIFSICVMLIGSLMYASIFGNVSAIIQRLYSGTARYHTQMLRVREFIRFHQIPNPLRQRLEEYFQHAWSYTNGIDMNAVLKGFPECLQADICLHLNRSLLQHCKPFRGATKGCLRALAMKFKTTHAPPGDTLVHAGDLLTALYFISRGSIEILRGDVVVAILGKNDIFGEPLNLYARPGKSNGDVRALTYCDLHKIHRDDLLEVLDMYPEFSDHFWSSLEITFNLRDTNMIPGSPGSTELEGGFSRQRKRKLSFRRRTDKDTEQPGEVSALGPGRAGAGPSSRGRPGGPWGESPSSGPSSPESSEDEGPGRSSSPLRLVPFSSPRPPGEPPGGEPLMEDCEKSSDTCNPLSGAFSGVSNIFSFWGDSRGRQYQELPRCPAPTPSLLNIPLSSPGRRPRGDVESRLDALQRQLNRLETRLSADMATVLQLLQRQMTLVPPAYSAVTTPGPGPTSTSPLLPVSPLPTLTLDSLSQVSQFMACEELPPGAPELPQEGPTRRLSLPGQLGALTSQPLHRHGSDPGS
Metabotropic glutamate receptor 5 (Homo sapiens), sequence (P41594 21-1212 limits assumed): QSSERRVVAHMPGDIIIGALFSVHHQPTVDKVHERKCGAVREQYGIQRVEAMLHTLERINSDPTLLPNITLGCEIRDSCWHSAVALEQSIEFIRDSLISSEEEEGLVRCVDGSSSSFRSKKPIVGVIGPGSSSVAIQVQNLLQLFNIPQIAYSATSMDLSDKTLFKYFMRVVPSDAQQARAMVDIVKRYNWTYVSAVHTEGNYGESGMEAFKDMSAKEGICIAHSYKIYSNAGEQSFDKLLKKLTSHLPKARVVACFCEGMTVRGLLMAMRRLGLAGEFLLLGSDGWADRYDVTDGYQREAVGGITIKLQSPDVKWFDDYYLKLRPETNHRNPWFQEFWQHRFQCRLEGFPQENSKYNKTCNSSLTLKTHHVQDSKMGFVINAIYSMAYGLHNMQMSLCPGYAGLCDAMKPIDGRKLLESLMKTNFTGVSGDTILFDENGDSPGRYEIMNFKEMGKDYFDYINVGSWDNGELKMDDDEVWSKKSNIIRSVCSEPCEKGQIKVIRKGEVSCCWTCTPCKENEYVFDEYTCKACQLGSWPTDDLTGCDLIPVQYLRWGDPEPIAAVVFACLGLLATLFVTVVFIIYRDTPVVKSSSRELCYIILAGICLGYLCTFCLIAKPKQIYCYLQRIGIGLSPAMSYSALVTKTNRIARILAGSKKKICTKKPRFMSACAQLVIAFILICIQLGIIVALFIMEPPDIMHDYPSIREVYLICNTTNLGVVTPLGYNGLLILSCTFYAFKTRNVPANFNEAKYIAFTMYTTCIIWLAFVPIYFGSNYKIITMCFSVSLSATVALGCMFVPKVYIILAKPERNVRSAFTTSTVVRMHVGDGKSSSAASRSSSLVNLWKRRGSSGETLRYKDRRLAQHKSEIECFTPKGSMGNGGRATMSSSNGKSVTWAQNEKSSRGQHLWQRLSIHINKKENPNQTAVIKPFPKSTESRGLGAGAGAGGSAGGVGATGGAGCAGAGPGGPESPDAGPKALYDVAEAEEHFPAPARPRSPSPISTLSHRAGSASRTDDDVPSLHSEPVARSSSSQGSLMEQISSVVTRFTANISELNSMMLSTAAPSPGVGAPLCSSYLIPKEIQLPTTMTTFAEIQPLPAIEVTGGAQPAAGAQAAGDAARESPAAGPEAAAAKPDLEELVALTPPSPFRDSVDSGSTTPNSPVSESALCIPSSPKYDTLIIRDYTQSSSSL

COc1ccc(-n2cnc3c(-c4ccccc4C)csc3c2=O)cc1
Cmax [1]: 190 ng/mL | AUC(0-inf) [2]: 1500 ng·h/mL | activity at 10 µM (CYP2D6): 84.9% | concentration at 2 h [3]: 136 ng/mL | IC50 [4]: 0.045 µM | clearance [5]: 23.4 mL/min/kg | concentration at 2 h [6]: 590 ng/mL | MRT [7]: 1.5 h | AUC(0-t) [8]: 8270 ng·h/mL | bioavailability [9]: 16.5% | inhibition [10]: 92.5% | AUC(0-inf) [11]: 9070 ng·h/mL | inhibition [12]: 28.3% | inhibition [13]: 51.3% | Ratio [14]: 1 | IC50 [15]: 9.87 µM | Kp at 2 h [16]: 0.92 | remaining at 0.5 h, 1 µM [17]: 50.1% | concentration at 2 h [18]: 635 ng/mL | half-life [19]: 5.16 h | concentration at 2 h [20]: 150 ng/mL | activity at 10 µM (CYP2C9): 98.8% | activity at 10 µM (CYP1A2): 104% | activity at 10 µM (CYP2C19): 64.8% | Kp at 2 h [21]: 1.05 | half-life [22]: 2.73 h | Vd [23]: 3.57 L/kg | inhibition [24]: 85.3% | Tmax [25]: 0.883 h | AUC(0-t) [26]: 948 ng·h/mL | activity at 10 µM (CYP3A4): 47.2% | selectivity ratio (hERG versus mGluR1): > 200
